From PubChem BioAssay
An excerpt weighted towards active compounds, which were near 1.9% of everything screened.
proKLK7 act: proKLK7 zymogen activators, primary screen, biochemical, fluorescence intensity. purified proKLK7, EDANS-DABCYL substrate fluorescence; 100% is mature enzyme control, 0% vehicle. 370,000 tested, 0.9% active. activation, % at 7 µM. Kallikrein-7 (Homo sapiens), P49862;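 active = activation above the mean of all tested compounds plus 3 SD, computed per campaign excluding outliers beyond control limits, cut at about 13% in these data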
Target sequence (P49862 whole entry, looked up): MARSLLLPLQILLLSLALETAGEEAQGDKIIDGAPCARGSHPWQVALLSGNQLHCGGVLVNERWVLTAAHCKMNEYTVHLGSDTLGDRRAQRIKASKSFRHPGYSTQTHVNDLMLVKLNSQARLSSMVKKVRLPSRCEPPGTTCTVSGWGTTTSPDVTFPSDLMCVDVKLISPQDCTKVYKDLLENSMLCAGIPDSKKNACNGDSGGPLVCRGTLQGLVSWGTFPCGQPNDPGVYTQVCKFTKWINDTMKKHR
Rce1 inh: yeast Rce1p protease inhibitors, primary screen, biochemical, fluorescence, cell-free homogeneous. CAAX prenyl protease 2 (Saccharomyces cerevisiae (strain ATCC 204508 / S288c)), Q03530. yeast membranes, quenched prenylated peptide cleavage fluorescence. calls only. 290,000 tested, 0.27% active;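 active = fall in fluorescence gain of 50% or more versus controls, with final raw signal at or below 3038400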;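 also: plate controls were neutral control wells for no effect and wells lacking membranes for full effect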
Target sequence (Q03530 whole entry, looked up): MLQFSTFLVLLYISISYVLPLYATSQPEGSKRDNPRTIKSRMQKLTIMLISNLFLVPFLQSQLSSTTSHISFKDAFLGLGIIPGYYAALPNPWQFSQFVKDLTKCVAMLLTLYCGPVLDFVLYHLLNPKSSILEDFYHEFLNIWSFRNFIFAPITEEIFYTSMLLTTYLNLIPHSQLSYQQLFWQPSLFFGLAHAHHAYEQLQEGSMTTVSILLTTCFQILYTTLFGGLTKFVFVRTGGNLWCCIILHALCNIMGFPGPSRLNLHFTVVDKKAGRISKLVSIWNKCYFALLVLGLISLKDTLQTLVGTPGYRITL
V-ATPase pHluor: regulators of yeast V-ATPase proton pumping, primary screen, pHLuorin cytosolic pH fluorescence; S. cerevisiae; response, % at 10 µM; 350,000 tested, 0.37% active; AID 504577, 2011; in the data active = response mostly above about 7.3%, no sharp cut-off; inactive = mostly below about 5.4%; also: actives read high
T cell HTS: modulators of CD8 T cell-vesicle binding, primary screen, mouse 2C CD8+ T cells, flow cytometry; 2C CD8+ T cell-vesicle binding; active compounds read low; response (vesicle binding), % at 7 µM; 330,000 tested, 0.068% active;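 active = response, share of CD8 T cells binding vesicles, and their 90th percentile fluorescence all below set limits, cut at about 80% in these data, passing the limit was not always enough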;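 also: values below 100% mean blocked vesicle binding to the CD8+ T cells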
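material = purified 2C TCR transgenic mouse naive CD8+ T cells | controls = Unloaded micro-vesicles (low), QL9 vesicles with 0.7% DMSO (high) | detection = cytometric PE anti-B7-1 and Alexa647 anti-CD8 signals after 1% paraformaldehyde fixation | incubation = binding step 1.5 h, 37 °C, antibody labelling 20 min, ice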
Yeast superoxide: reduction of superoxide in aged yeast, primary screen, HTS; S. cerevisiae aged cells, superoxide DHE fluorescence; active compounds read low; superoxide response (% of plate mean), % at 10 µM; 330,000 tested, 0.18% active;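 active = superoxide response under a set limit, about three screen SD below normal, cut at about 65% in these data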;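 also: yeast aged for seven days with compound at 30 °C before DHE staining; 100% = average MFI of all compound-treated wells on the plate with controls excluded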
MIN6 prolif: inducers of MIN6 beta-cell proliferation, primary screen, ATP luminescence, uHTS; MIN6 cells proliferation, ATPlite luminescence, 48 h; cells starved in 0.2% serum; 100% = growth in 10% serum; proliferation, % at 10 µM; 330,000 tested, 0.29% active; AID 2380, 2010;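 active = compounds whose signal lies at least 3.5 SD above the mean of all wells on their plate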;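 also: 0% = DMSO-treated cells in low-serum medium and 100% = 10% serum control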
proKLK7 act conf: proKLK7 zymogen activators, confirmation, biochemical, fluorescence intensity, triplicate | 3,200 tested, 68% active | purified proKLK7, EDANS-DABCYL substrate fluorescence; scaled: vehicle 0, mature enzyme 100 | shares compounds with proKLK7 act | activation, % at 7 µM;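 active = activation, as change over the incubation, above the mean of all tested compounds plus 3 SD, cut at about 13% in these data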
EDANS-DABCYL int: EDANS-DABCYL substrate optical interference, artefact control for kallikrein-7 zymogen activator project, biochemical, fluorescence intensity, high throughput; shares compounds with proKLK7 act; no enzyme, 4 h; solvent 0%, active enzyme control 100%; activation, % at 7 µM; 3,200 tested, 80% active; AID 686952, 2013;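 active = activation above the all-compound mean plus 3 SD, ignoring values outside control-based bounds, cut at about 4.8% in these data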;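 also: value is the 4 h activation minus the activation read at time zero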
The depositor's hits bear a star; i = inactive; ? = inconclusive; . = no result given; + = active, no number.

SMILES | proKLK7 act | Rce1 inh | V-ATPase pHluor | T cell HTS | Yeast superoxide | MIN6 prolif | proKLK7 act conf | EDANS-DABCYL int
Cc1oc2c(CN3CCOCC3)c(O)ccc2c(=O)c1-c1ccccc1 | 73* | + | 3 | 415 | 91 | -2 | 23* | 30*
CCN(CC)CCN(C(=O)c1cc2c(ccc3ccccc32)oc1=O)c1nc2cc3c(cc2s1)OCCO3 | 46* | i | 0 | 496 | 110 | -6 | 61* | 65*
COc1ccc(OC)c(/C=N/NC(=O)C(=O)N2CCCCCC2)c1 | 51* | . | -2 | 136 | 88 | 3 | 48* | 45*
N#C/C(=C/c1ccc(-c2ccc(S(N)(=O)=O)cc2)o1)c1nc2ccccc2s1 | -1 | . | -1 | 950 | 95 | -1 | . | .
CCOc1ccc(-c2cnc3cccnn23)cc1 | 11 | . | . | . | . | . | . | .
CCOC(=O)CNC(=O)c1cc2c(=O)[nH]c3ccc(C)cc3c2s1 | -5 | i | -3 | 159 | 93 | -2 | . | .
CN(Cc1cnc2nc(N)nc(N)c2n1)c1ccc(C(=O)N[C@@H](CCC(=O)O)C(=O)O)cc1 | 18* | i | 5 | 388 | 108 | -2 | -9 | -13
O=C(Nc1c(-c2ccc(F)c(F)c2)nc2ncccn12)C1CC1 | 18* | . | . | . | . | . | 52* | 57*
Cc1cnc(-c2nnc(N(C)C(=O)c3cccnc3)s2)cn1 | 42* | i | 3 | 242 | 103 | -1 | 72* | 74*
CCNC(=O)Nc1ccc2c(c1)c(=O)n(C)n2CC=C(C)C | 40* | . | . | . | . | . | 33* | 31*
CC(C)c1ccc(/C=C2\Oc3c(ccc(O)c3CN3CCN(C)CC3)C2=O)cc1 | 38* | i | -1 | 375 | 85 | -3 | -16 | -26
COC(=O)[C@]12C[C@H](CC(=O)N3CCSCC3)C(=O)N(Cc3ccccc3)C1=C[C@H](C1CCCC1)O[C@@H]2C | 0 | . | . | . | . | . | . | .
C[C@H]1C(c2ccccc2F)O[C@]2(C[C@H](O)c3c(ccc4ccccc34)O2)C[C@@H]1O (stereo partly specified) | 1 | . | . | . | . | . | . | .
c1coc(-c2nnc(-c3cccs3)o2)c1 | -1 | . | -1 | 529 | 114 | 0 | . | .
O=c1c2ccccc2c(C=NC2CCS(=O)(=O)C2)c(O)n1-c1ccccc1 (stereo unspecified) | 14* | i | 0 | 255 | 101 | -1 | 15* | 16*
O=C(Nc1ccc(Cl)c(Cl)c1)c1ccc(Cn2cc(Cl)cn2)cc1 | -1 | i | -4 | . | . | . | . | .
OC[C@@H]1[C@@H](c2ccc(F)cc2)C(c2ccccc2)=NN1c1ccccc1 | -93 | . | 2 | . | 97 | . | . | .
Cc1ccc(S(=O)(=O)N(C)[C@H]2C[C@H]3c4cc(N5CCOCC5)ccc4CCN3C[C@H]2[C@H](C)O)cc1 | 1 | . | . | . | . | . | . | .
COc1ccccc1Oc1c(C)oc2cc(OC(=O)c3ccco3)ccc2c1=O | 131* | . | -3 | 163 | 108 | -5 | 785* | 792*
Cc1oc2c(CN3CCCCC3)c(O)ccc2c(=O)c1-c1ccc(Cl)cc1 | 38* | i | 2 | 329 | 105 | 0 | 28* | 34*
COc1ccc(C(=O)NCC2CCCO2)cc1 (stereo unspecified) | -1 | i | 7 | 910 | 90 | 0 | . | .
CCN(CC)CCNS(=O)(=O)c1ccc(Cl)cc1 | 1 | i | 7 | 617 | 85 | -1 | . | .
CCOc1cc(/C=C/C(=O)c2ccc(OC)c(CN3CCOCC3)c2)cc(Br)c1O | 0 | i | -2 | 133 | 91 | -3 | . | .
CCCC(NC(=O)COc1cc2c(c3oc(=O)c(C)c(C)c13)CCC(C)(C)O2)C(=O)O (stereo unspecified) | -2 | ? | -4 | 235 | 77 | -1 | . | .
C[C@@H]1CN([C@@H](C)CO)C(=O)CCCn2nncc2CO[C@H]1CN(C)Cc1ccccc1C(F)(F)F | 0 | . | -4 | . | . | . | . | .
SMILES | proKLK7 act | Rce1 inh | V-ATPase pHluor | T cell HTS | Yeast superoxide | MIN6 prolif | proKLK7 act conf | EDANS-DABCYL int
Cc1ccc(OCC(=O)N2CCOCC2)cc1C | 0 | i | 4 | 400 | 91 | 0 | . | .
COc1ccc(-n2c(SCc3cccc4ccccc34)nnc2-c2ccccc2)cc1 | 0 | . | . | . | . | . | . | .
C/C(=N\NC(=O)CC#N)c1cc2ccc(O)cc2oc1=O | 61* | i | 0 | 384 | 95 | 0 | 46* | 43*
O=C(CC(SCCO)c1ccc2c(c1)OCO2)c1ccco1 (stereo unspecified) | 17* | i | 1 | 233 | 94 | -4 | 48* | 46*
CCCCc1cc(=O)oc2c(CN3CCCC3)c(O)ccc12 | 77* | ? | 0 | 630 | 94 | 0 | 65* | 74*
CN(C(=O)C1CCCO1)c1nnc(-c2ccccn2)s1 (stereo unspecified) | 98* | i | 0 | 199 | 92 | 3 | 94* | 95*
COc1ccc2c(c1OC)C(=O)OC2CC(=O)c1ccc2c(c1)OCO2 (stereo unspecified) | 18* | i | 3 | 180 | 95 | -4 | 12 | 12*
COc1cc(OC)c(C(=O)C=Cc2ccc(OC)c(OC)c2)c(OC)c1 | 0 | . | 0 | . | . | . | . | .
Cc1cc(=O)[nH]c(SCCCOc2ccc(F)cc2)n1 | 1 | i | 0 | 396 | 90 | 3 | . | .
O=C(NC1CCCCN(Cc2cccc(F)c2)C1=O)c1ccc(F)cc1 (stereo unspecified) | 0 | . | . | . | . | . | . | .
CCOC(=O)c1ccc(C(=O)OCC)c(NC(=S)Nc2ccc([N+](=O)[O-])cc2OC)c1 | 13* | i | 0 | 270 | 111 | 0 | 12 | 6.9*
CCn1c(=O)c2cc(C(=O)N3CCN(C)CC3)sc2c2ccccc21 | 28* | i | -1 | 488 | 110 | 2 | 9 | 8.0*
C#CCOc1ccc(C2C3=C(COC3=O)Nc3cc4c(cc32)OCO4)cc1OC (stereo unspecified) | 69* | i | 7 | . | . | . | -11 | -23
CCOC(=O)c1c(NC(=S)Nc2ccc(Cl)cc2)sc2c1CCN(C)C2 | 18* | . | 4 | 518 | 83 | . | 20* | 21*
CNc1cncc(-c2ccc(C)cc2)n1 | 30* | . | . | . | . | . | 41* | 41*
